Data reported in ChEMBL document CHEMBL4813972, “A grafted peptidomimetic for EGFR heterodimerization inhibition: Implications in NSCLC models” (Eur J Med Chem, 2021).
Activity calls are given as the source filed them. The calls are words filed in the database; no cut-off is given here.

Legend:
[1] = biological target: Receptor tyrosine-protein kinase erbB-2 (Homo sapiens) (UniProt P04626); assay: Inhibition of HER2 ECD in human A549 cells assessed as reduction in Akt phosphorylation at 1 uM incubated for 40 hrs by Western blot analysis; assay type: cell-based
Mus musculus [2] = assay: In vivo inhibition of HER2/EGFR dimerization in human Calu-3 cells xenografted in Foxn1nu/Foxn1+ mouse at 8 mg/kg, IT(Intratumoral) administered thrice a week for 28 days and measured on day 28 by proximity ligation assay; assay type: functional, organism-based; details: time 28.0 day
Outline: (§1)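 Tumors taken from the Calu-3 intratumoral study (8 mg/kg three times weekly, 28 days). Two tumors frozen at −80 °C, homogenized and immunoblotted for p-HER2. Others fixed, paraffin-embedded and sectioned at 5 μm. Sections underwent citrate pH 6.0 antigen retrieval, H2O2 block and BSA/NGS/Triton block, EGFR/HER2 primaries overnight at 4 °C, then PLA probes; imaged at 10X/40X.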

A549 [3] = assay: Antiproliferative activity against human A549 cells overexpressing HER2 assessed as cell growth inhibition incubated for 72 hrs by cell titer glo assay; assay type: functional, cell-based; details: A549, 72 h
Outline: (§2)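 Cells seeded at 1×10^4 per well, left overnight at 37 °C/5% CO2, then exposed to a concentration series of peptide (up to 200, down to 0.01 μM) for 72 h. 1% SDS and 1% DMSO served as controls. Cells were PBS-washed, CellTiter-Glo added and luminescence read. IC50 taken from three independent experiments per cell line.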

MCF-10A = assay: Cytotoxicity against human MCF-10A cells assessed as cell growth inhibition incubated for 72 hrs by cell titer glo assay; assay type: cell-based; outline: as §2
[4] = Thermal stability of compound at 15 uM incubated at 25 to 75 degC by Circular dichroism spectrometry; assay type: physicochemical
Outline: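 Peptide at 15 μM in acetonitrile. Ellipticity recorded from 25 to 75 °C in 5 °C steps.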

[5] = biological target: T1, Epidermal growth factor receptor and ErbB2 (HER1 and HER2) (Homo sapiens) (UniProt P04626+P00533); assay: Inhibition of HER2/EGFR dimerization in human A549 cells incubated for 48 hrs by proximity ligation assay; assay type: cell-based; details: dose 0.5-1 µM
Outline: (§3)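 A549 or Calu-3 cells (~1×10^4/well) on chamber slides, treated 48 h with 0.5 or 1 μM peptide. Controls: no compound, and one primary antibody omitted. Cells fixed in cold methanol, primary antibodies (EGFR, HER2, HER3) applied overnight at 4 °C, then PLA probes. Red fluorescence imaged at 40x and quantified over 3–6 fields.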

Mus musculus [6] = assay: In vivo inhibition of HER2 in human Calu-3 cells xenografted in Foxn1nu/Foxn1+ mouse assessed as reduction in HER2 phosphorylation at 8 mg/kg, IT(Intratumoral) administered thrice a week for 28 days and measured on day 28 by Western blot analysis; assay type: functional, organism-based; details: time 28.0 day; outline: as §1
NCI-H1975 = assay: Synergistic antiproliferative activity against human NCI-H1975 cells assessed as combination index after 72 hrs in presence of erlotinib by cell titer glo assay; assay type: functional
Calu-3 [7] = assay: Antiproliferative activity against human Calu-3 cells overexpressing HER2 assessed as cell growth inhibition incubated for 72 hrs by cell titer glo assay; assay type: functional, cell-based; details: Calu-3, 72 h
[8] = Toxicity in BALB/c mouse assessed as Ki-67 expression in CD4+CD8+ at 6 mg/kg, iv administered on day 0 and 10 and spleenocytes collected on day 13 and incubated for 48 hrs by flow cytometry analysis; assay type: organism-based; details: in vivo, 360 h, time 15 day
Outline: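 Female BALB/c mice given 6 mg/kg peptide in PBS i.v. (or PBS) on days 0 and 10, 12 mice in total. Splenocytes harvested day 13, RBC-lysed, and ≥2×10^6 cultured 48 h in RPMI/10% FBS with control media or peptide. Cells then stained for viability, CD3/CD4/CD8a and intracellular Ki67, and analyzed by flow cytometry.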

A549 [9] = assay: Effect on HER2 expression in human A549 cells at 1 uM incubated for 40 hrs by Western blot analysis; assay type: functional, cell-based
[10] = Toxicity in Foxn1nu/Foxn1+ mouse xenografted with human Calu-3 cells assessed as effect on body weight at 8 mg/kg, IT(Intratumoral) administered thrice a week for 28 days and measured on day 28; assay type: organism-based; details: in vivo, other, 672 h, time 28 day
[11] = Toxicity in Foxn1nu/Foxn1+ mouse xenografted with human Calu-3 cells assessed as clinical observation at 8 mg/kg, IT(Intratumoral) administered thrice a week for 28 days and measured on day 28; assay type: organism-based; details: in vivo, other, 672 h, time 28 day
[12] = Toxicity in Foxn1nu/Foxn1+ mouse xenografted with human A549 cells harbouring KRAS mutant/wild type EGFR assessed as hyper-chromatic nuclei in lung at 6 mg/kg, iv administered twice a week for 5 weeks; details: in vivo, 840 h
[13] = biological target: T2, ErbB-2/ErbB-3 heterodimer (Homo sapiens) (UniProt P04626+P21860); assay: Inhibition of HER2/HER3 dimerization in human A549 cells incubated for 48 hrs by proximity ligation assay; assay type: cell-based; details: dose 0.5-1 µM; outline: as §3
[14] = biological target: T1, Epidermal growth factor receptor and ErbB2 (HER1 and HER2) (Homo sapiens); assay: Inhibition of HER2/EGFR dimerization in human Calu-3 cells incubated for 48 hrs by proximity ligation assay; assay type: cell-based; details: dose 0.5-1 µM; outline: as §3
[15] = Toxicity in Foxn1nu/Foxn1+ mouse xenografted with human A549 cells harbouring KRAS mutant/wild type EGFR assessed as eosinophilic cytoplasm in lung at 6 mg/kg, iv administered twice a week for 5 weeks; details: in vivo, 840 h
Calu-3 [16] = assay: Antitumor activity in human Calu-3 cells xenografted in Foxn1nu/Foxn1+ mouse assessed as reduction in tumor growth at 8 mg/kg, IT(Intratumoral) administered thrice a week for 21 days and measured on day 21 relative to control; assay type: functional, organism-based; details: time 21.0 day
Mus musculus [17] = assay: In vivo inhibition of HER2/HER3 dimerization in human A549 cells harbouring KRAS mutant/wild type EGFR xenografted in Foxn1nu/Foxn1+ mouse by measuring reduction in red fluorescence at 6 mg/kg, iv administered twice a week for 5 weeks by proximity ligation assay; assay type: functional, organism-based
Outline: (§4)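 Lung tumor sections from the A549-Red-FLuc i.v. metastasis mice (6 mg/kg i.v. twice weekly; sacrificed day 35). FFPE sections had citrate pH 6.0 antigen retrieval at 100 °C, peroxidase and serum blocking, primaries overnight at 4 °C, and PLA probes for EGFR:HER2 and HER2:HER3. Red fluorescence imaged at 40×.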

[18] = Toxicity in Foxn1nu/Foxn1+ mouse xenografted with human A549 cells harbouring KRAS mutant/wild type EGFR assessed as enlarged cells in lung at 6 mg/kg, iv administered twice a week for 5 weeks; details: in vivo, 840 h
[19] = biological target: Receptor tyrosine-protein kinase erbB-2 (Homo sapiens) (UniProt P04626); assay: Binding affinity to HER2 ECD (unknown origin) by SPR analysis
BT-474 = assay: Antiproliferative activity against human BT-474 cells overexpressing HER2 assessed as cell growth inhibition incubated for 72 hrs by cell titer glo assay; assay type: functional, cell-based; details: BT-474, 72 h
[20] = biological target: T2, ErbB-2/ErbB-3 heterodimer (Homo sapiens); assay: Inhibition of HER2/HER3 dimerization in human Calu-3 cells incubated for 48 hrs by proximity ligation assay; assay type: cell-based; outline: as §3
Mus musculus [21] = assay: In vivo inhibition of HER2/EGFR dimerization in human A549 cells harbouring KRAS mutant/wild type EGFR xenografted in Foxn1nu/Foxn1+ mouse by measuring reduction in red fluorescence at 6 mg/kg, iv administered twice a week for 5 weeks by proximity ligation assay; assay type: functional, organism-based; outline: as §4

Chain of Receptor tyrosine-protein kinase erbB-2 (Homo sapiens) (P04626 whole entry, the tested form may be a part): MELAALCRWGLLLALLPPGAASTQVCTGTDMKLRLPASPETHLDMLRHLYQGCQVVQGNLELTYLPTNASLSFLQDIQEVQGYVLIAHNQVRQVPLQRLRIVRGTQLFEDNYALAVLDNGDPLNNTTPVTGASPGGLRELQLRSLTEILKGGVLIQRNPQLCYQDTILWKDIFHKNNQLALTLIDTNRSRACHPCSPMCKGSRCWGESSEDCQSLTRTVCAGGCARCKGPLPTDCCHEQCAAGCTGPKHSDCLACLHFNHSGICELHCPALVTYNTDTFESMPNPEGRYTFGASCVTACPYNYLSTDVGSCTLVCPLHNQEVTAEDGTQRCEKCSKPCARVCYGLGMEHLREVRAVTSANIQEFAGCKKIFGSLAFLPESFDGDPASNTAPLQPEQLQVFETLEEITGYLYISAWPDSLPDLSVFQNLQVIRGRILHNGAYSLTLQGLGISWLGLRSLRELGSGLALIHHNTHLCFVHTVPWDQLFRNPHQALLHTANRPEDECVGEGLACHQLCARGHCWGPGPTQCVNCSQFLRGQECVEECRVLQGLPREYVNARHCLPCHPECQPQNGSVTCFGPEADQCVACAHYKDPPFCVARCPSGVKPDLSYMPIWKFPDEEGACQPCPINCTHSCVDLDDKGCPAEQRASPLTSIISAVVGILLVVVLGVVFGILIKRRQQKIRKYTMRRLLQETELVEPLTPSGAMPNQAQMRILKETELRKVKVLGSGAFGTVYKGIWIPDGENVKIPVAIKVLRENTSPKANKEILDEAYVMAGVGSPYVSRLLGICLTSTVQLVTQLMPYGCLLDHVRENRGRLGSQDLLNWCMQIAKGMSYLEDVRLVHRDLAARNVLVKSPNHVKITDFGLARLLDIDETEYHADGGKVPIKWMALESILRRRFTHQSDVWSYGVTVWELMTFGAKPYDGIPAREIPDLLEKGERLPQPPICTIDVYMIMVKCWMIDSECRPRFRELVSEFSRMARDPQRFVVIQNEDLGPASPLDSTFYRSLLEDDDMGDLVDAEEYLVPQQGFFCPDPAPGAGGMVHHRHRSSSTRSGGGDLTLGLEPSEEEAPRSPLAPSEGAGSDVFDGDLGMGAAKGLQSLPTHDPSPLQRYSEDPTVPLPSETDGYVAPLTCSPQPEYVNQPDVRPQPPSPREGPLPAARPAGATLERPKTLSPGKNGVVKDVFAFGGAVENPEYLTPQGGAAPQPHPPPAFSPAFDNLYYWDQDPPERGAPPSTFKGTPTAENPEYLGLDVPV

## CC[C@H](C)[C@H]1C(=O)NC(=O)[C@H](CCCNC(=N)N)NC(=O)C[C@@H](c2cccc3ccccc23)NC(=O)N[C@H]2CSSC[C@H](NC(=O)C[C@@H](c3cccc4ccccc34)NC(=O)[C@H](CCCNC(=N)N)NC(=O)[C@@H]3CCCN3C(=O)[C@@H]3CCCN13)C(=O)N[C@@H](Cc1ccccc1)C(=O)N1CCC[C@H]1C(=O)N[C@@H](CC(=O)O)C(=O)NC(=O)[C@H](CC(=O)O)NC(=O)[C@H](Cc1ccccc1)NC2=O
[1]
  inhibition: Active
Mus musculus [2]
  inhibition: Active
A549 [3]
  IC50: 369 nM
MCF-10A
  IC50: > 40000 nM
[4]
  Stabilty: Stable
[5]
  inhibition: Dose-Dependent Effect
Mus musculus [6]
  inhibition: Active
NCI-H1975
  CI: 0.76
Calu-3 [7]
  IC50: 73 nM
[8]
  Activity: Non-Toxic
A549 [9]
  Activity: inactive
[10]
  Activity: Non-Toxic
[11]
  Activity: Non-Toxic
[12]
  Activity: Non-Toxic
[13]
  inhibition: Dose-Dependent Effect
[14]
  inhibition: Dose-Dependent Effect
[15]
  Activity: Non-Toxic
Calu-3 [16]
  Activity: Active
Mus musculus [17]
  inhibition: Active
[18]
  Activity: Non-Toxic
[19]
  Activity: Dose-Dependent Effect
BT-474
  IC50: 280 nM
[20]
  inhibition: Dose-Dependent Effect
Mus musculus [21]
  inhibition: Active
